# Test results from the RNAGym collection of RNA variant scans (doi:10.1101/gad.245936.114).
# Fewer inactive variants are shown than the library holds.
# B1: tRNA (parent)
# chain: CUCUCGGUAGCCAAGUUGGUUUAAGGCGCAAGACUUUAAUUUAUCACUACGAAAUCUUGAGAUCGGGCGUUCGACUCGCCCCCGGGAGAUUUUUUCCUCGAGCAA
# Variants of: B1
# Experiment: nonsense suppression (GFP-seq) (ratio to wild type); higher = more function; SUP4oc tRNA, yeast GFP reporter sort-seq
# How it was run: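 Yeast carrying genome-integrated SUP4oc tRNA variants from a library with ~3% random mutations were grown in raffinose/galactose medium with 80 mg/L adenine. Each strain also carried a galactose-driven GFP ochre reporter and RFP. Cells were sorted into GFP/RFP bins, and each bin was Illumina-sequenced (phred ≥30). Nonsense suppression (GFPSEQ) is the bin median GFP/RFP, weighted by each variant's estimated cell share per bin, relative to wild-type SUP4oc; variants needed ≥100 reads and ≥30 cells.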
row,Variant,nonsense suppression
1,CUCUCGGUAGCCAAGUUGGUUUACGGCGCAAGACUUUAAUUUAUCACUACGAAAUCUUGAGAUCGGGCGAUCGACUCGCCCCCGGGAGAUUUUUUCCUCGAGCAA [A24C U70A],≤ 0.026
2,CUCUCGGUAGCCAAGUUGGUUUAGGGCGCAAGACUUUAAUUUAUCACUACGAAAUCUUGAGAGCGGGCGUUCGACUCGCACCCGCGAGAUUUUUUCCUCGAGCAA [A24G U63G C80A G85C],≤ 0.026
3,CUCUCGGUAGCCAAGUUGGUUUAGGGCGCAGGACUUUAAUUUAUCACUACGAAAUCUUGAGAUCGGGCGUUCGACUCGCCCCCGGGAGAUUUUUUCCUCGAGCAA [A24G A31G],0.0322
4,CUCUCGGUAGCCAAGUUGGUUUAGGGCGCAAGACUUUAAUUUAUCACUACGAAAUCUUGAGAUCGGGCGUUCGACUCGUCCCCGGGAGAUUUUUUCCUCGAGCAA [A24G C79U],0.0352
5,CUCUCGGUAGCCAAGUUGGUUUACGGCGCAAGACUUUAAUUUAUCACUACGAAAUCUUGAGAUCGGGCGUACGACUCCCACCCGGGUGAUUUUUUCCUCGAGCAA [A24C U71A G78C C80A A87U],≤ 0.026
6,CUCUCGGUAGCCAAGUUGGUUUACGGCGCAAGACUUUAAUUUAUCACUACGAAAUCUUGAGAUCGGGCGUACGACUCCCACCCGGGGGAUUUUUUCCUCGAGCAA [A24C U71A G78C C80A A87G],≤ 0.026
7,CUCUCGGUAGCCAAGUUGGUUUAUGGCGCGAGACUUUAAUUUAUCACUACGAAAUCUUGAGAUCGGGCGUUCGACUCGCCCCCGGGAGAUUUUUUCCUCGAGCAA [A24U A30G],0.148
8,CUCUCGGUAGCCAAGUUGGUUUAUGGCGCUAGACUUUAAUUUAUCACUACGAAAUCUUGAGAUCGGGCGUUCGACUCGCCCCCGGGAGAUUUUUUCCUCGAGCAA [A24U A30U],0.0403
9,CUCUCGGUAGCCAAGUUGGUUUACGGCGCAAGACUUUAAUUUAUCACUACGAAAUCUUGAGAUCGGGCGUUCGACUCGCCCCCGGGAAAUUUUUUCCUCGAGCAA [A24C G88A],0.0453
10,CUCUCGGUAGCCAAGUUGGUUUACGGCGCAAGACUUUAAUUUAUCACUACGAAACCUUGAGAUCGGGCGUUCGACUCGCCCCCGGGAGAUUUUUUCCUCGAGCAA [A24C U55C],0.365
11,CUCUCGGUAGCCAAGUUGGUUUACGGCGCAAGACUUUAAUUUAUCACUACGAAAUCUCGAGAUCGGGCGUUCGACUCGCCCCCGGGAGAUUUUUUCCUCGAGCAA [A24C U58C],0.034
12,CUCUCGGUAGCCAAGUUGGUUUAGGGCGCUAGACUUUAAUUUAUCACUACGAAAUCUUGAGAUCGGGCGGUAGACUCGCCCCCGGGAGAUUUUUUCCUCGAGCAA [A24G A30U U70G C72A],≤ 0.026
13,CUCUCGGUAGCCAAGUUGGUUUAGGGCGCAAGACGUUAAUUUAUCACUACGAAAUCUUGAGAUCGGGCGUUCGACUCGCCCCCGGGAGAUUUUUUCCUCGAGCAA [A24G U35G],≤ 0.026
14,CUCUCGGUAGCCAAGUUGGUUUAGGGCGUAAGACUUUAAUUUAUCACUACGAAAUCUUGAGAUCGGGCGUUCGACUCGCCCCCGGGAGAUUUUUUCCUCGAGCAA [A24G C29U],0.0384
15,CUCUCGGUAGCCAAGUUGGUUUACGGCGCAAGACUUUAAUUUAUCACUACGAAAUCUUGAGAUCGGGCGUUCGACUCGCCCCCGUGAGAUUUUUUCCUCGAGCAA [A24C G85U],0.258
16,CUCUCGGUAGCCAAGUUGGUUUAGGGCGCAAGACUUUAAUUUAUCACUACGAAAUCUUGGGAUCGGGCGUUCGACUCGCCCCCGGGAGAUUUUUUCCUCGAGCAA [A24G A60G],0.0307
17,CUCUCGGUAGCCAAGUUGGUUUACGGCGCAAGACUUUAAUUUAUCACUACGAAAUCUUGAGAUCGGGCGUUCCACUCGCCCCCCGGAGAUUUUUUCCUCGAGCAA [A24C G73C G84C],≤ 0.026
18,CUCUCGGUAGCCAAGUUGGUUUACGGCGCAAGACUUUAAUUUAUCACUACGAAAUCUUGAGAUCGGCCGUUCGACUCGCCCCCUGGAGAUUUUUUCCUCGAGCAA [A24C G67C G84U],≤ 0.026
19,CUCUCGGUAGCCAAGUUGGUUUACGGCGCAAGACUUUAAUUUAUCACUACGAAAUCUGGAGAUCGGGCGUUCGACUCGCCCCCGGUAGAUUUUUUCCUCGAGCAA [A24C U58G G86U],≤ 0.026
20,CUCUCGGUAGCCAAGUUGGUUUACGGCGCAAGACUUUAAUUUAUCACUACGAAAUCUUGAGAUCGGGCUUUCGACUCGCCCCCGGGAGAUUUUUUCCUCGAGCAA [A24C G69U],≤ 0.026
21,CUCUCGGUAGCCAAGUUGGUUUAGGGCGCAAGACUUUAAUUUAUCACUACGAAAUCUUGAGAUCGGGCGGUCGACUCGCCCCCGGGAGAUUUUUUCCUCGAGCAA [A24G U70G],≤ 0.026
22,CUCUCGGUAGCCAAGUUGGUUUAGGGCGCAAGACUUUAAUUUAUCACUACGAAAUCUUGAGAUCGGGCGUUCGACUCGCCCCCGGGAGAUUUUUUCCUCGAGCAA [A24G],0.188
23,CUCUCGGUAGCCAAGUUGGUUUAUGGCGCAAGACUUUAAUUUAUCACUACGAAAUCUUGAGAUCGGGCGUUCGACUCGCCCCCGGGAGAUUUUUUCCUCGAGCAA [A24U],0.487
24,CUCUCGGUAGCCAAGUUGGUUUAUGGCGCAAGGCUUUAAUUUAUCACUACGAAAUCUUGAGAUCGGGCGUUCGACUCGCCCCCGGGAGAUUUUUUCCUCGAGCAA [A24U A33G],0.117
25,CUCUCGGUAGCCAAGUUGGUUUACGGCGCAAUACUUUAAUUUAUCACUACGAAAUCUUGAGAUCGGGCGUUCGACUCGCCCCCGGGAGAUUUUUUCCUCGAGCAA [A24C G32U],0.043
26,CUCUCGGUAGCCAAGUUGGUUUACGGCGCAAGACUUUAAUUUAUCACUACGAAAUCUUGAGAUCGGUCGUUCGACUCGCCCCCGGGAGAUUUUUUCCUCGAGCAA [A24C G67U],0.0289
27,CUCUCGGUAGCCAAGUUGGUUUAGGGCGCAAGACUUUAAUUUAUCACUACGAAUUCUUGAGAUCGGGCGUUCGACUCGCCCCCGGGAGAUUUUUUCCUCGAGCAA [A24G A54U],0.0262

row,Variant,nonsense suppression
1,CUCUCGGUAGCCAAGUUGGUUUAUGGCGCAGGACUUUAAUUUAUCACUACGAAAUCUUGAGAUCGGGCGUUCGACUCGCCCCCGGGAGAUUUUUUCCUCGAGCAA [A24U A31G],0.229
2,CUCUCGGUAGCCAAGUUGGUUUACGGCGCAAGACUUUAAUUUAUCACUACGAAAUCUUGAGAUCGGGCGUUCGACCCGCCCCCGGGAGAUUUUUUCCUCGAGCAA [A24C U76C],0.88
3,CUCUCGGUAGCCAAGUUGGUUUACGGCGCAAGACUUUAAUUUAUCACUACGAAAUCUUGAGAACGGGCGUUCGACUCGCCCCCGGGAGAUUUUUUCCUCGAGCAA [A24C U63A],0.636
4,CUCUCGGUAGCCAAGUUGGUUUACGGCGCAAGACUUUAAUUUAUCACUACGAAAUCUUGAGAGCGGGCGUUCGACUCGCCCCCGGGAGAUUUUUUCCUCGAGCAA [A24C U63G],0.133
5,CUCUCGGUAGCCAAGUUGGUUUACGGCGCAAGACUUUAAUUUAUCACUACGAAAUCUUGAGACCGGGCGUUCGACUCGCCCCCGGGAGAUUUUUUCCUCGAGCAA [A24C U63C],0.205
6,CUCUCGGUAGCCAAGUUGGUUUACGGCGCAAGACUUUAAUUUAUCACUACGAAAUCUUGAGAUCGGGCGUUCGACUCGCCCCCAGGAGAUUUUUUCCUCGAGCAA [A24C G84A],0.478
7,CUCUCGGUAGCCAAGUUGGUUUAGGGCGCAUGAUUUUAAUUUAUCACUACGAAAUCUUGAGAUCGGGCGUUCGGCUCGCCCCCGGGAGAUUUUUUCCUCGAGCAA [A24G A31U C34U A74G],≤ 0.026
8,CUCUCGGUAGCCAAGUUGGUUUACGGCACAAGACUUUAAUUUAUCACUACGAAAUCUUGAGAUCGGGCGUUCGACUCGCCCCCGGGAGAUUUUUUCCUCGAGCAA [A24C G28A],0.952
9,CUCUCGGUAGCCAAGUUGGUUUACGGCCCAAGACUUUAAUUUAUCACUACGAAAUCUUGAGAUCGGGCGUUCGACUCGCCCCCGGGAGAUUUUUUCCUCGAGCAA [A24C G28C],0.201
10,CUCUCGGUAGCCAAGUUGGUUUACGGCGCAAGACUUUAAUUUAUCACUACGAAAUCAUGAGAUCGGGCGUUCGACUCGCCCCCGGGAGAUUUUUUCCUCGAGCAA [A24C U57A],0.0454
11,CUCUCGGUAGCCAAGUUGGUUUAGGGCGCAAGACUUUAAUUUAUCACUACGAAAUCUUGAAAUCGGGCGUUCGACCCGCCCCCGGGAGAUUUUUUCCUCGAGCAA [A24G G61A U76C],0.0509
12,CUCUCGGUAGCCAAGUUGGUUUAGGGCGCAAGACUUUAAUUUAUCACUACGAAACCUUGAGAUCGGGCGUUCGACUCGCCCCCGGGAGAUUUUUUCCUCGAGCAA [A24G U55C],0.0553
13,CUCUCGGUAGCCAAGUUGGUUUACGGCGCAAGACUUUAAUUUAUCACUACGAAAUCUUGAGAUCGGGCGUCCGACUCGCCCCCGGGAGAUUUUUUCCUCGAGCAA [A24C U71C],0.0704
14,CUCUCGGUAGCCAAGUUGGUUUAGGGCGCAAGACUUUAAUUUAUCACUACGAAAUCUUGAGAUCGGGCGUUCGACUCGCCCCCGAGAGAUUUUUUCCUCGAGCAA [A24G G85A],0.189
15,CUCUCGGUAGCCAAGUUGGUUUACGGCGCAAGACUUUAAUUUAUCACUACGAAAUCUUGAGAUCGGGCGUUCGACUCACCCCCGGGAGAUUUUUUCCUCGAGCAA [A24C G78A],0.112
16,CUCUCGGUAGCCAAGUUGGUUUACGGCGCAAGACUUUAAUUUAUCACUACGAAAUCUUGAGAUCGGGCGUUCGACUCUCCCCCGGGAGAUUUUUUCCUCGAGCAA [A24C G78U],0.0343
17,CUCUCGGUAGCCAAGUUGGUUUAGGGCGCAAGACUUUAAUUUAUCACUACGAAAUCUUAAGAUCGGGCGUUCGACUCGCCCCCGGGAGAUUUUUUCCUCGAGCAA [A24G G59A],≤ 0.026
18,CUCUCGGUAGCCAAGUUGGUUUAGGGCGCAAGACUUUAAUUUAUCACUACGAAAUCUUCAGAUCGGGCGUUCGACUCGCCCCCGGGAGAUUUUUUCCUCGAGCAA [A24G G59C],≤ 0.026
19,CUCUCGGUAGCCAAGUUGGUUUAGGGCGCAAGACUUUAAUUUAUCACUACGAAAUCUUGAGAUCGGGCGUUCGACUCGGCCCCGGCAGAUUUUUUCCUCGAGCAA [A24G C79G G86C],≤ 0.026
20,CUCUCGGUAGCCAAGUUGGUUUACGGCGCAAGACUUUAAUUUAUCACUACGAAAUCUUGAGAUCAGGCGUUCGACUCGCCCCCGGGAGAUUUUUUCCUCGAGCAA [A24C G65A],0.0366
21,CUCUCGGUAGCCAAGUUGGUUUACGGCGCAAGACUUUAAUUUAUCACUACGAAAUCUUGAGAUCUGGCGUUCGACUCGCCCCCGGGAGAUUUUUUCCUCGAGCAA [A24C G65U],0.0266
22,CUCUCGGUAGCCAAGUUGGUUUAGGGCGCAAGACUUUAAUUUAUCACUACGAAAUCUUGAGAUCGGGCGUUCGACUCGCCCCCGGGGGAUUUUUUCCUCGAGCAA [A24G A87G],0.0583
23,CUCUCGGUAGCCAAGUUGGUUUAGGGCGCAAGACUUUAAUUUAUCACUACGAAAUCUUGAGAUCGGGAGUUCGACUCGCCCGCUGGAGAUUUUUUCCUCGAGCAA [A24G C68A C82G G84U],≤ 0.026
24,CUCUCGGUAGCCAAGUUGGUUUAUGGCGCCAGACUUUAAUUUAUCACUACGAAAUCUUGAGAUCGGGCGUUCGACUCGCCCCAGGGAGAUUUUUUCCUCGAGCAA [A24U A30C C83A],≤ 0.026
25,CUCUCGGUAGCCAAGUUGGUUUAGGGCGCAAGACUUUAAUUUAUCACUACGAAAUCUUGAGAUCGGGCGUUCGAUUCGCCCCCGGGAGAUUUUUUCCUCGAGCAA [A24G C75U],0.185
26,CUCUCGGUAGCCAAGUUGGUUUAGGGCGCAAGACUUUAAUUUAUCACUACGAAAUCUUGAGAUCGGGCGUUCGAAUCGCCCCCGGGAGAUUUUUUCCUCGAGCAA [A24G C75A],0.24
27,CUCUCGGUAGCCAAGUUGGUUUACGUCGCAAGACUUUAAUUUAUCACUACGAAAUCUUGAGAUCGGGCGUUCGACUCGCCCCCGGGAGAUUUUUUCCUCGAGCAA [A24C G26U],0.038
